Only some compounds are listed: those with a hit (about 1.8% of all), similar ones and a draw of the others.
TNF death inh: TNF-alpha cell death inhibition in Jurkat FADD-/- cells; Jurkat FADD-/- TNF necroptosis rescue, ATP luminescence, 24 h; 0 = TNF only, 100 = no-TNF cells; activation (protection from cell death), % at 10 µM; actives 0.068% (n = 220,000); AID 463075;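 active = activation, meaning protection from cell death, of at least 50% relative to plate controls; inactive = activation below 50%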;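 also: necroptosis triggered by 40 ng/mL TNF-alpha added together with compound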
Mdm2 ligase inh: inhibitors of human Mdm2 E3 ubiquitin ligase; Q00987; cell-based MDM2 ubiquitination luciferase reporter, 2 h; 0 = plate control, 100 = twice control, blank-subtracted; signal enhancement, % at 5 µM; actives 0.11% (n = 210,000);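 active = signal enhancement of 30% or more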;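 also: luminescence tracks abundance of the self-degrading MDM2-luciferase fusion protein; higher signal means inhibition of MDM2 E3 ligase activity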
Target sequence (Q00987 whole entry, looked up, the tested form may be a part): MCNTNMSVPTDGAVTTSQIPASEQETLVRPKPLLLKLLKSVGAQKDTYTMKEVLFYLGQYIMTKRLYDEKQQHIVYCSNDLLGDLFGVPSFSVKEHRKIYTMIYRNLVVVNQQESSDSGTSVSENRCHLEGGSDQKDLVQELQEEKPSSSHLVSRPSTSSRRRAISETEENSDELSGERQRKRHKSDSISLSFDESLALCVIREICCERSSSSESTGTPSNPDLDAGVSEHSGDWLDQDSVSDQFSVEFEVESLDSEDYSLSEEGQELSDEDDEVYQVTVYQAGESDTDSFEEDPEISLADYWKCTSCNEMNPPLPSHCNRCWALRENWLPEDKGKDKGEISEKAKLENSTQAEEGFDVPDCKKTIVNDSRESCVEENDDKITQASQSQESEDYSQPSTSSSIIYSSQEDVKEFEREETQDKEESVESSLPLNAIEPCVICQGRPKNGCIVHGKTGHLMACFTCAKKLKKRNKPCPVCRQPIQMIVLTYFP
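Assay system: mammalian cells stably expressing self-ubiquitinating, self-degrading MDM2 E3–luciferase fusion. Quantity: 2000 cells in each well. Medium: DMEM culture medium. Compound dosing: single-point 5 µM. Timing: cell settling 4 h, compound treatment 2 h, both 37 °C. Technique: luciferase luminescence. Read-out basis: percent signal gain over controls, blank-subtracted. Benchmarks: plate controls and plate blanks.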
Autophagy mod: modulators of autophagy; calls only at 10 µM (by protocol); MEF GFP-LC3 puncta imaging; test concentration mostly 10 µM; actives 0.98% (n = 190,000); AID 463193;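 active = percentage of spot-positive cells more than 3 SD above its plate mean, without a fluorescence outlier flag or 80% toxicity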;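 also: spot-positive cell cutoff set from DMSO-treated cells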
Dynein transport: blocks dynein driven cargo transport along microtubules. z-score, hits read low. AID 1381. actives 0.47% (n = 220,000). 3617.4 mouse cells, GR-EGFP nuclear translocation imaging; test concentration mostly 20 µM; stimulated with dexamethasone, 1 µM; hits give low values;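 active = plate z-score of nuclear minus cytoplasmic receptor signal below a set negative limit, without overly bright fluorescence or cell loss, cut at about -3.5 in these data, passing the limit was not always enough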;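 also: z-score of nuclear minus cytoplasmic ring GR-EGFP intensity difference per well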
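Buffer or medium: tetracycline-free induction medium containing charcoal-stripped FBS / Reagent: dexamethasone agonist, 1.0 µM final, for 30 min / Technique: automated 10x imaging of fixed Hoechst-stained cells / Times: induction 48 h, compound 1 h, agonist 30 min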
L929 necroptosis: L929 zVAD cell death inhibition; L929 zVAD necroptosis rescue, ATP luminescence, 24 h; with zVAD 60 µM; viability rescue, % at 10 µM; actives 0.38% (n = 220,000); AID 1377;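 active = activation, scaled between plate controls, above about 75%, limit read from the data; inactive = activation under that limit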;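 also: 0% = zVAD with DMSO and 100% = DMSO alone without zVAD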
zVAD necrop conf: confirmed blocker of zVAD induced death in L929 cells | actives 16% (n = 760) | AID 463117 | L929 zVAD-induced necroptosis rescue, ATP luminescence, 24 h | activation (protection from necroptosis), % at 10 µM | shares compounds with L929 necroptosis;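 active = mean protection from necroptosis of at least 50% over duplicate tests; inactive = mean protection below 50%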;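 also: 0% = cells with zVAD alone and 100% = vehicle cells without zVAD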
Starred values were filed as active, the others as inactive; i = inactive; / = not tested or not shown.

SMILES	TNF death inh	Mdm2 ligase inh	Autophagy mod	Dynein transport	L929 necroptosis	zVAD necrop conf
Nc1ncnc2oc(-c3ccco3)c(-c3ccco3)c12	-9.3	-15.3	i	-1.1	79.1*	36.4
CCN(CC)C(=O)Cn1ccc(NC(C)=O)nc1=O	2.9	/	/	0.111	0.9	/
Clc1ccc(/C=N/Nc2ncnc3nc[nH]c23)cc1	-10.1	-16.2	/	1.65	78.1*	43.1
CCN1CCN(CC(=O)Nc2nc3ccc(OC)cc3s2)CC1	2.4	0.7	i	-0.0559	83.7*	22.0
CCCC(=O)Nc1nc2ccc(S(N)(=O)=O)cc2s1	-0.2	-15.5	/	-0.162	79.9*	1.3
COc1ccc2nc(NC(=O)CCNC(=O)c3ccccc3Cl)sc2c1	1.6	-7.7	i	1.38	78.0*	2.9
Cc1cc(C)nc(N2CCN(C(=O)CCC(=O)Nc3nnc(C(C)C)s3)CC2)n1	-1.2	-4.0	/	1.31	76.1*	33.0
Cc1ccc(N=c2oc3cc(O)ccc3cc2C(N)=O)cc1	-11.1	-14.6	i	-0.275	78.6*	37.7
Clc1ccc(COn2ccnc2)cc1Cl	88.5*	-16.6	i	-0.473	88.2*	92.3*
C=CCN1C(=O)C(C)(C)N(C(C)=O)c2ccccc21	0.2	-2.1	i	-1.12	/	/
O=C(Nc1ccc(F)cc1)Nc1ccc(N2CCCC2)c(S(=O)(=O)Nc2ccccc2Cl)c1	2.0	3.9	i	0.684	75.9*	72.1*
Cc1c(C#N)c(NC(=O)CCl)n(Cc2ccccc2)c1C	-7.8	15.4	i	-2.86	2.0	/
COCCNC(=O)c1cc(Sc2nnc(C)s2)nc2ccccc12	4.0	-3.4	/	-0.819	75.5*	8.2
COc1ccc(C(=O)NC2CCCCCC2)cc1S(=O)(=O)N1CCCC1	0.8	6.1	i	-0.962	4.3	/
O=c1cc(-c2ccc(O)c(O)c2)oc2cc(O)cc(O)c12	0.4	5.3	/	1.06	84.6*	45.5
COC(=O)CSc1nnnn1-c1ccccc1	-2.6	-20.9	i	0.714	-0.4	/
COc1ccc(CN2CCNC(=O)C2CC(=O)N2CCCO2)c(OC)c1 (stereo unspecified)	0.3	-3.3	i	0.228	1.1	/
CC(=O)c1ccc(OCC(=O)Nc2ccc3c(c2)CCC3)cc1	-2.0	13.9	i	-0.706	75.3*	0.1
Cc1cc(N)n(-c2ncnc3scc(-c4ccc(Cl)cc4)c23)n1	-2.5	1.6	i	0.511	-0.4	/
CCN(CCO)C(=O)CC1C(=O)NCCN1Cc1c(F)cccc1Cl (stereo unspecified)	-0.4	-2.2	i	-0.355	-0.3	/
CC(C)(C)n1nc(-c2ccc(F)cc2)c2c(N)ncnc21	2.6	-0.4	i	-0.354	78.7*	41.1
O=c1c2c(nc3cc(-c4ccc(F)cc4)[nH]n13)CCC2	0.6	-20.5	i	0.574	0.6	/
Clc1ccccc1/C=C/C=N/Nc1nc(N2CCOCC2)nc(N2CCOCC2)n1	-0.9	-3.1	i	-0.492	0.7	/
O=C(C1=NNCC1c1ccc(Cl)cc1)C1CO1 (stereo unspecified)	56.9*	/	i	-0.371	88.6*	93.7*
O=C(/C=C/c1ccc(Cl)cc1)Nc1nccs1	30.1	-34.6	i	0.528	76.8*	18.6
SMILES	TNF death inh	Mdm2 ligase inh	Autophagy mod	Dynein transport	L929 necroptosis	zVAD necrop conf
COc1ccc(Cl)cc1NC(=O)COc1cccc(-n2cnnn2)c1	-0.3	-16.6	i	0.748	80.8*	33.3
CCOC(=O)c1[nH]c2c(c1C)C(=O)CC(c1ccc(F)cc1)C2 (stereo unspecified)	-13.1	-11.3	i	-0.0134	-1.4	/
Cn1c(C(=O)NCCN2CCCCCC2)cc2c(=O)n(C)c3ccccc3c21	3.2	-4.4	i	-0.379	84.2*	10.3
COc1cc2c(cc1OC)C(c1cccs1)N(C(=S)NC(C)C)CC2 (stereo unspecified)	1.3	-2.0	i	-0.782	-0.8	/
COc1ccc2nc(NC(=O)CN3CCN(C)CC3)sc2c1	-0.6	-9.9	i	-0.477	92.0*	37.2
O=[N+]([O-])c1cc(Cl)cc2c1nc(NCCO)c1ccccc12	-4.5	-11.4	/	-0.00234	-0.5	/
Cn1c(C(=O)NCc2ccccn2)cc2c(=O)n(C)c3ccccc3c21	0.5	-14.1	i	0.208	88.9*	3.1
CC1CCCCN1CCCNC(=O)c1cc(Br)c(Br)[nH]1 (stereo unspecified)	3.4	-17.6	i	-0.765	0.5	/
COC(=O)C(NS(=O)(=O)c1ccc(C)cc1)c1ccccc1 (stereo unspecified)	-0.5	-1.7	i	0.347	1.9	/
O=C(Nc1nccs1)c1cc2c(s1)-c1ccccc1OC2	22.2	-21.6	i	-1.46	98.2*	48.8
Cc1ccc(NC(=O)COC(=O)CC2CCCC2)cc1Cl	1.9	4.3	i	-0.42	1.6	/
FC(F)(F)c1cnc2c(c1)Nc1ccccc1S2	32.6	-55.4	i	0.289	98.3*	58.2*
CC1(C)CC(=O)C=C(Nc2cc(-c3ccccc3)[nH]n2)C1	12.3	-7.2	i	-0.833	90.8*	24.0
Nc1nnc(/C=C/c2ccccc2Cl)s1	-7.5	-18.9	/	0.225	-0.9	/
O=Cc1ccc2noc(-c3ccc(F)cc3)c2c1	-5.7	-7.9	i	0.719	81.8*	2.2
CCOc1ccccc1NC(=O)Nc1ccccn1	-0.5	-11.5	/	-0.529	79.1*	3.3
CCOC(=O)C1=C(C(F)(F)F)Nc2ncnn2C1c1cc(OC)ccc1OC (stereo unspecified)	1.7	9.2	i	-1.03	-0.4	/
CN1CCN(CCCNC(=O)c2cc3c(=O)n(C)c4ccccc4c3s2)CC1	2.1	-13.9	i	-0.987	77.0*	23.8
O=c1c(O)c(-c2ccc3c(c2)OCO3)oc2ccccc12	-1.4	-11.8	i	-0.25	76.9*	0.8
Cn1c(Cc2cccs2)nnc1SCc1nc2ccccc2[nH]1	3.5	-15.4	i	-0.0821	1.9	/
Cc1ccc(-c2nc(-c3ccc(Cl)cc3)sc2CC(=O)O)c(C)c1	-0.7	/	i	0.433	-0.7	/
O=C(CCC1CCCCC1)NNC(=O)c1cnccn1	3.7	-11.2	i	0.0528	1.2	/
COc1ccc(C(=O)Nc2ncc(C)s2)cc1S(=O)(=O)N1CCCC1	13.0	-17.1	i	-0.708	88.6*	1.7
C/C=C/C=C/C(=O)Nc1nccs1	11.0	-1.2	i	-0.184	86.0*	3.6
CCCCN(CC)CCCNC(=O)c1cc2c(=O)n(C)c3ccccc3c2n1C	-0.8	-15.8	/	0.266	80.1*	33.5
Cc1ccc(OCC(=O)NNC(=O)C2CCCO2)c(C)c1 (stereo unspecified)	-0.2	/	i	0.232	-0.6	/
CC(C)CC(=O)Nc1nc2ccc(S(C)(=O)=O)cc2s1	-5.4	9.0	i	-0.531	80.5*	10.2

Source: PubChem
